Calls of active or inactive are those of the source. The calls are words filed in the database; no cut-off is given here.
Experiments:
Rhizopus arrhizus [1] = assay: Antimicrobial activity against Rhizopus oryzae at 16 ug/disk after 24 hrs by disk diffusion method; type: functional, organism-based
Method in brief: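 Paper disks loaded with 8, 16 or 32 μg colistin were placed on agar plates inoculated with 200 μl of a 10^6 cells/ml R. oryzae spore suspension. After 24 h at 37°C, the diameter of the inhibition zone was measured.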

[2] = tested on: Cunninghamella bertholletiae; assay: Antimicrobial activity against Cunninghamella bertholletiae isolate 6694 after 24 hrs in RMPI 1640 medium by broth microdilution method; type: functional, organism-based
Method in brief: (§1)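 Colistin was serially diluted from 64 to 0.06 μg/ml in RPMI 1640 with glucamine and without bicarbonate. Fresh spores from 48–72 h YAG plates were added at 0.5 × 10^4 to 4 × 10^4 cells/ml. Plates were incubated 24 h at 37°C. MIC was read visually as the lowest concentration giving 100% growth inhibition.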

Rhizopus arrhizus [3] = assay: Antimicrobial activity against Rhizopus oryzae isolate 5879 after 24 hrs in yeast nitrogen base complete medium by broth microdilution method; type: functional, organism-based
Method in brief: (§2)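 Microdilution was done in yeast nitrogen base complete medium, with colistin serially diluted 128 to 0.12 μg/ml. Spores were harvested from YAG plates (48–72 h, 37°C), washed, filtered and counted, then added at 0.5 × 10^4 to 4 × 10^4 cells/ml. After 24 h at 37°C, MIC was taken visually as the lowest concentration with complete growth inhibition.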

Rhizopus arrhizus [4] = assay: Antimicrobial activity against Rhizopus oryzae assessed as vacuolar and plasma membrane damage at 32 ug/ml by FM4-64 staining; type: functional, organism-based
Method in brief: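 Germlings at 5 × 10^6/ml were loaded with 5 μM FM4-64 in RPMI 1640 for 30 min at 30°C in the dark. After washing in PBS, they were exposed to colistin at the MIC and MFC, or drug-free RPMI, for 60 min at 37°C. Membranes were viewed by fluorescence microscopy with a rhodamine filter.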

Rhizopus homothallicus = assay: Antimicrobial activity against Rhizopus homothallicus isolate 6360 after 24 hrs in RMPI 1640 medium by broth microdilution method; type: functional; method in brief: as §1
Rhizopus = assay: Antimicrobial activity against Rhizopus sp. isolate 4523 after 24 hrs in RMPI 1640 medium by broth microdilution method; type: functional, organism-based
Method in brief: (§3)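 Broth microdilution in RPMI 1640 with […], without bicarbonate. Colistin was serially diluted 64 to 0.06 μg/ml. Spores came from YAG plates grown 48–72 h at 37°C, were filtered and counted, and were inoculated at 0.5 × 10^4 to 4 × 10^4 cells/ml. Plates were incubated 24 h at 37°C. MIC was read visually as the lowest concentration giving 100% growth inhibition.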

Mucor circinelloides [5] = assay: Ratio of MFC to MIC for Mucor circinelloides isolate 4480 after 24 hrs in RMPI 1640 medium by broth microdilution method; type: functional, organism-based
Method in brief: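 RPMI 1640 microdilution with colistin at 64 to 0.06 μg/ml and spores at 0.5 × 10^4 to 4 × 10^4 cells/ml, incubated 24 h at 37°C. MIC was read visually as 100% inhibition. For MFC, 20 μl from clear wells and from the last growth well were subcultured onto YAG. MFC was the lowest concentration giving fewer than three colonies at 24 h (≥99.9% killing). The line reports the MFC/MIC ratio.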

Rhizopus arrhizus [6] = assay: Antimicrobial activity against Rhizopus oryzae assessed as plasma membrane disruption-related ATP release at 32 ug/ml after 5 mins by Cell Titer-Glo luminescent assay; type: functional, organism-based
Method in brief: (§4)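 Spores at 10^7 cells/ml in RPMI 1640 were germinated about 6 h at 37°C. Germlings were resuspended in RPMI with colistin at 8 or 32 μg/ml, or drug-free, and shaken at 37°C. Supernatants taken at 5, 30, 60 and 90 min were assayed for released ATP by CellTiter-Glo luminescence.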

Rhizopus arrhizus [7] = assay: Fungicidal activity against Rhizopus oryzae 5799 after 6 hrs by DiBAC staining; type: functional, organism-based
Method in brief: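 Spores were grown to mycelia in RPMI 1640 plus 0.15% Junlon, shaken 18 h at 37°C. Mycelia were pelleted and exposed 6 h at 37°C with shaking to colistin (two levels), amphotericin B 2 μg/ml, or drug-free medium. They were washed in MOPS pH 7, stained with DiBAC 2 μg/ml for 1 h in the dark at ambient temperature, and imaged by fluorescence microscopy with an FITC filter.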

Rhizopus microsporus = assay: Antimicrobial activity against Rhizopus microsporus isolate 6164 after 24 hrs in yeast nitrogen base complete medium by broth microdilution method; type: functional
Method in brief: (§5)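 Broth microdilution in YNB complete medium with colistin at 128 to 0.12 μg/ml. Freshly collected spores were inoculated at 0.5 × 10^4 to 4 × 10^4 cells/ml and incubated 24 h at 37°C. MIC was read visually as the lowest concentration with complete (100%) growth inhibition.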

Rhizopus arrhizus [8] = assay: Antimicrobial activity against Rhizopus oryzae isolate 6725 after 24 hrs in RMPI 1640 medium by broth microdilution method; type: functional, organism-based; method in brief: as §3
Rhizopus arrhizus [9] = assay: Antimicrobial activity against Rhizopus oryzae isolate 6093 after 24 hrs in RMPI 1640 medium by broth microdilution method; type: functional, organism-based; method in brief: as §3
Mucor circinelloides [10] = assay: Antimicrobial activity against Mucor circinelloides isolate 4480 after 24 hrs in RMPI 1640 medium by broth microdilution method; type: functional, organism-based; method in brief: as §1
Rhizopus arrhizus [11] = assay: Antimicrobial activity against Rhizopus oryzae assessed as plasma membrane disruption-related ATP release at 32 ug/ml after 30 mins by Cell Titer-Glo luminescent assay; type: functional, organism-based; method in brief: as §4
Rhizopus arrhizus [12] = assay: Antimicrobial activity against Rhizopus oryzae isolate 6725 after 24 hrs in yeast nitrogen base complete medium by broth microdilution method; type: functional, organism-based; method in brief: as §2
Rhizopus arrhizus [13] = assay: Antimicrobial activity against Rhizopus oryzae isolate 3140 after 24 hrs in yeast nitrogen base complete medium by broth microdilution method; type: functional, organism-based; method in brief: as §5
[14] = tested on: Cunninghamella bertholletiae; assay: Antimicrobial activity against Cunninghamella bertholletiae isolate 6694 after 24 hrs in yeast nitrogen base complete medium by broth microdilution method; type: functional, organism-based; method in brief: as §5
Rhizopus arrhizus [15] = assay: Antimicrobial activity against Rhizopus oryzae isolate 4153 after 24 hrs in yeast nitrogen base complete medium by broth microdilution method; type: functional, organism-based; method in brief: as §5
Rhizopus arrhizus [16] = assay: Antimicrobial activity against Rhizopus oryzae assessed as reduction in hyphal viability at 8 ug/ml up to 6 hrs by XTT assay; type: functional, organism-based
Method in brief: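 R. oryzae mycelia were shaken at 37°C in RPMI 1640 with colistin, amphotericin B or both; drug-free RPMI served as control. At 0, 2, 6 and 24 h, pellets received XTT (1 mg) plus menadione (0.17 mg) in 1 ml PBS for 1 h at 37°C, then OD405 was read. Viability is drug OD405 divided by control OD405; at least three experiments.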

Mucor circinelloides [17] = assay: Antimicrobial activity against Mucor circinelloides isolate 4030 after 24 hrs in RMPI 1640 medium by broth microdilution method; type: functional, organism-based; method in brief: as §1
Rhizopus arrhizus [18] = assay: Antimicrobial activity against Rhizopus oryzae isolate 5799 after 24 hrs in RMPI 1640 medium by broth microdilution method; type: functional, organism-based; method in brief: as §1
[19] = tested on: Cunninghamella bertholletiae; assay: Antimicrobial activity against Cunninghamella bertholletiae isolate 5633 after 24 hrs in yeast nitrogen base complete medium by broth microdilution method; type: functional, organism-based; method in brief: as §5

MIC [2]: 16 µg/mL
MIC (Rhizopus arrhizus [3]): 128 µg/mL
MIC (Rhizopus homothallicus): 32 µg/mL
MIC (Rhizopus): 16 µg/mL
MIC (Rhizopus microsporus): 128 µg/mL
MIC (Rhizopus arrhizus [8]): 16 µg/mL
MIC (Rhizopus arrhizus [9]): 16 µg/mL
MIC (Mucor circinelloides [10]): 16 µg/mL
MIC (Rhizopus arrhizus [12]): 128 µg/mL
MIC (Rhizopus arrhizus [13]): 128 µg/mL
MIC [14]: 128 µg/mL
MIC (Rhizopus arrhizus [15]): 128 µg/mL
MIC (Mucor circinelloides [17]): 16 µg/mL
MIC (Rhizopus arrhizus [18]): 8 µg/mL
MIC [19]: 128 µg/mL
Sequence: COLISTIN
inhibition zone (IZ) (Rhizopus arrhizus [1]): 19 mm
MFC [2]: 64 µg/mL
MFC (Rhizopus arrhizus [3]): > 128 µg/mL
Activity (Rhizopus arrhizus [4]): Active
MFC (Rhizopus homothallicus): 64 µg/mL
MFC (Rhizopus): 64 µg/mL
Ratio (Mucor circinelloides [5]): 2
Activity (Rhizopus arrhizus [6]): Active
Activity (Rhizopus arrhizus [7]): Dose-dependent effect
MFC (Rhizopus microsporus): > 128 µg/mL
MFC (Rhizopus arrhizus [8]): 32 µg/mL
MFC (Rhizopus arrhizus [9]): 32 µg/mL
MFC (Mucor circinelloides [10]): 32 µg/mL
Activity (Rhizopus arrhizus [11]): Active
MFC (Rhizopus arrhizus [12]): > 128 µg/mL
MFC (Rhizopus arrhizus [13]): > 128 µg/mL
MFC [14]: > 128 µg/mL
MFC (Rhizopus arrhizus [15]): > 128 µg/mL
inhibition (Rhizopus arrhizus [16]): 45%
MFC (Mucor circinelloides [17]): 64 µg/mL
MFC (Rhizopus arrhizus [18]): 32 µg/mL
MFC [19]: > 128 µg/mL

From ChEMBL document CHEMBL1212759, “Antifungal activity of colistin against mucorales species in vitro and in a murine model of Rhizopus oryzae pulmonary infection” (Antimicrob Agents Chemother, 2010)
